# Reference: ChEMBL document CHEMBL3526133, “Identifying a selective substrate and inhibitor pair for the evaluation of CYP2J2 activity” (Drug Metab Dispos, 2012)
# Structures can show the parent of a compound that is named as a salt.
# Tests used:
# CYP2J2 [1] = molecular target: T1, CYP2J2 (Homo sapiens, UniProt P51589); experiment: in vitro
# T1 sequence (P51589 whole entry): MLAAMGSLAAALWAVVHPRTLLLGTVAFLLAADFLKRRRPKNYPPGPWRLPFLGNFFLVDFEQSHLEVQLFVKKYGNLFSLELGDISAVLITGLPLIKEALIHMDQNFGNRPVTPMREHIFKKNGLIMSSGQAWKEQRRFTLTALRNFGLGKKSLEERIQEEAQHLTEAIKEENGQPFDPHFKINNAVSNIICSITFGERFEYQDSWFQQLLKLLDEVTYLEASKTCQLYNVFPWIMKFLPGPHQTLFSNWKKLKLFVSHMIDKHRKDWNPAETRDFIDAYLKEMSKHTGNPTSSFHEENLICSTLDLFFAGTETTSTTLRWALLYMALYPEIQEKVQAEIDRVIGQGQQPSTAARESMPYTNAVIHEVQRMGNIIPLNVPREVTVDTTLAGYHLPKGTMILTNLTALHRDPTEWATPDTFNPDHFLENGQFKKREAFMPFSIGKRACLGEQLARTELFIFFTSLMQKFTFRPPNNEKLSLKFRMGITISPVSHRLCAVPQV
# CYP2J2 [2] = molecular target: T1, CYP2J2; experiment: in vitro; remark: listed apart in the source
# [3] = Retention time in potassium phosphate buffer treated with amiodarone hydrochloride at 30 uM by HPLC analysis; type: physicochemical
# Cytochrome P450 2J2 [4] = molecular target: T2, Cytochrome P450 2J2 (Homo sapiens, UniProt P51589); experiment: Drug metabolism assessed as recombinant CYP2J2 (unknown origin)-mediated compound formation treated with amiodarone at 1 uM after 5 to 45 mins by LC-MS/MS analysis; type: ADME; settings: recombinant enzyme
# T2 sequence (P51589 whole entry): T1 sequence (P51589 whole entry)
# Method in brief: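 Preincubated, then started with NADPH-regenerating system (1 mM NADPH final). Aliquots taken at 0, 5, 10, 20, 30, 45 min and quenched in acetonitrile with internal standard. No-NADPH controls included. Products measured by LC-MS/MS.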
# Cytochrome P450 2J2 [5] = molecular target: T2, Cytochrome P450 2J2; experiment: Drug metabolism in human liver microsomes assessed as CYP2J2-mediated compound formation treated with amiodarone at 1 uM after 5 to 45 mins by LC-MS/MS analysis; type: ADME
# Cytochrome P450 1A2 = molecular target: T3, Cytochrome P450 1A2 (Homo sapiens, UniProt P05177)
# T3 sequence (P05177 whole entry): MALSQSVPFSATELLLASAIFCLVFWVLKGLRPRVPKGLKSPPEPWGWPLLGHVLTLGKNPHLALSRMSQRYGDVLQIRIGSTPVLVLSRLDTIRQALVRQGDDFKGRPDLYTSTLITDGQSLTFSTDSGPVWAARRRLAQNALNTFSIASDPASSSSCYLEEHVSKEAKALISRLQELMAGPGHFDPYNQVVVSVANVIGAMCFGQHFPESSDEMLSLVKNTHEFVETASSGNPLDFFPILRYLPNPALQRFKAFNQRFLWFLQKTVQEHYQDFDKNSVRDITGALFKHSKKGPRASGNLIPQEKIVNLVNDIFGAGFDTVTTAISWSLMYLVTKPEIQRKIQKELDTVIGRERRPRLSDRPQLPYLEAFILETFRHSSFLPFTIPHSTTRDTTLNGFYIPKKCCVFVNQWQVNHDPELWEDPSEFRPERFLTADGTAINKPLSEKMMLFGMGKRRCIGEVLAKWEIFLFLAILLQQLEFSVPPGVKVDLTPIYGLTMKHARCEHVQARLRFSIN
# Cytochrome P450 2C8 = molecular target: T4, Cytochrome P450 2C8 (Homo sapiens, UniProt P10632)
# T4 sequence (P10632 whole entry): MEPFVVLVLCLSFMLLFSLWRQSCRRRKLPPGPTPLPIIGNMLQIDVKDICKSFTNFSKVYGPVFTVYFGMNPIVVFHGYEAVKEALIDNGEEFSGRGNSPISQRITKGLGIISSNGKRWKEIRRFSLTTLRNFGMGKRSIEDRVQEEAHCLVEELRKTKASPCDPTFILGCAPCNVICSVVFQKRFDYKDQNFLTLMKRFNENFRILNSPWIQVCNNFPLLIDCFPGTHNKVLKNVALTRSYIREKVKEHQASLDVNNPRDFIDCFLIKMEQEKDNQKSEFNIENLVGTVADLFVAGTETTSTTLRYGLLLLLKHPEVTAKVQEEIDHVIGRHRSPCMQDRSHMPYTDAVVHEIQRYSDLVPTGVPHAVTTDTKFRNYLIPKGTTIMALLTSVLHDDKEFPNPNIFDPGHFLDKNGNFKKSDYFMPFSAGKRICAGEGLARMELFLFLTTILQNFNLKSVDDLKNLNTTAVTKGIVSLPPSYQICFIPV
# Cytochrome P450 2C9 = Cytochrome P450 2C9 (Homo sapiens, UniProt P11712)
# Cytochrome P450 2D6 = Cytochrome P450 2D6 (Homo sapiens, UniProt P10635)
# Cytochrome P450 2C19 = Cytochrome P450 2C19 (Homo sapiens, UniProt P33261)
# [6] = recombinant CYP2J2, probe terfenadine (hydroxylation)
# [7] = recombinant CYP2J2, probe astemizole (O-demethylation)
# Chain of Cytochrome P450 2C9 (P11712 whole entry): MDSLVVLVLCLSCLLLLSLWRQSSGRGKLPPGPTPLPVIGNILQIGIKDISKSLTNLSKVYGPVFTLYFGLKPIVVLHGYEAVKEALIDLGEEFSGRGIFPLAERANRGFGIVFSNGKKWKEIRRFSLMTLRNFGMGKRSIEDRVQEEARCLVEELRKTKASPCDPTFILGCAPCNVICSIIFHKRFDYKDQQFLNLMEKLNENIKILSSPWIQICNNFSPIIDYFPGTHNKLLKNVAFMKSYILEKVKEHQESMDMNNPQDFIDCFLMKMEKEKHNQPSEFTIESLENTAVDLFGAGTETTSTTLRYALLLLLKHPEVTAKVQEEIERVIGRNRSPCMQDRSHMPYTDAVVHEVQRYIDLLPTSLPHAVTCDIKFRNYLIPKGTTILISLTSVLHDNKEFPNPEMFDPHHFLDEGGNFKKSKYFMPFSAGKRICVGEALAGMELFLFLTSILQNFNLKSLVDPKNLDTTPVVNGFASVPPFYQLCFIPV
# Chain of Cytochrome P450 2C19 (P33261 whole entry): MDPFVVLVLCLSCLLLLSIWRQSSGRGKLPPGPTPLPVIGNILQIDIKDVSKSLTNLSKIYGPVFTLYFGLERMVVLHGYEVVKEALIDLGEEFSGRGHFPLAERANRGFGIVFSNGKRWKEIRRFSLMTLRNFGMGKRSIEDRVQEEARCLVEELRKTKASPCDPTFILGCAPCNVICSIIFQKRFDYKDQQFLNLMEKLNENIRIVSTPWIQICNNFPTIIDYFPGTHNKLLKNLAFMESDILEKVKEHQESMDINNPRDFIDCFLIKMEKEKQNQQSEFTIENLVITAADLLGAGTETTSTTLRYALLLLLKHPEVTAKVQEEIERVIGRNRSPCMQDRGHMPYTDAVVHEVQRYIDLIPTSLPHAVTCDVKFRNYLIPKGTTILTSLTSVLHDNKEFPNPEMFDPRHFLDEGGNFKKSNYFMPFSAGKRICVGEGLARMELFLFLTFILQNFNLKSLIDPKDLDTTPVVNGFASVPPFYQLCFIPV
# Chain of Cytochrome P450 2D6 (P10635 whole entry): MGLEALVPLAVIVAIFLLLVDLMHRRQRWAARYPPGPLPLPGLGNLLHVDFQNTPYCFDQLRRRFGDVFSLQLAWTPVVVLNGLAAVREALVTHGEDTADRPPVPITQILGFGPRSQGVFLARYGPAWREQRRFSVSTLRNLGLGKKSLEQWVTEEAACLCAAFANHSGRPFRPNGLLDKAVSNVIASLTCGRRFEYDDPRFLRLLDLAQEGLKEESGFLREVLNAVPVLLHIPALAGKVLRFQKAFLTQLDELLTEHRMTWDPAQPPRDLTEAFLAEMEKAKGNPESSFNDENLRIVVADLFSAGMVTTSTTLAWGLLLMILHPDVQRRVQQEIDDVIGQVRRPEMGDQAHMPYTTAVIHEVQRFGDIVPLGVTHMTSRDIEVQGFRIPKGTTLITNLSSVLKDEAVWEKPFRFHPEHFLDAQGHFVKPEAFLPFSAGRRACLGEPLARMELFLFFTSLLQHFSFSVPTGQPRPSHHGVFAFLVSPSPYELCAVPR
Structure (SMILES),"activity at 5 min, 30 µM (CYP2J2 [1]; [6]) [%]","activity at 5 min, 30 µM (CYP2J2 [2]; [7]) [%]",IC50 (Cytochrome P450 2C8) [µM],also measured
CCOC(=O)[C@H](CCc1ccccc1)N[C@@H](C)C(=O)N1Cc2ccccc2C[C@H]1C(=O)O,51.4,64.1,–,–
CCN(CC)CCOc1c(I)cc(C(=O)c2c(CCCCO)oc3ccccc23)cc1I,–,–,–,Retention_time [3]: 12.7 min; Drug metabolism (Cytochrome P450 2J2 [4]): metabolite_detected; Drug metabolism (Cytochrome P450 2J2 [5]): metabolite_detected
COc1ccc(CCN(C)CCCC(C#N)(c2ccc(OC)c(OC)c2)C(C)C)cc1OC (stereo not drawn),1.3,69.1,–,IC50 (Cytochrome P450 1A2): > 30 µM
"O[C@@H](c1cc(C(F)(F)F)nc2c(C(F)(F)F)cccc12)[C@H]1CCCCN1 (relative stereo) [(S,R)-MEFLOQUINE]",22.4,44.6,> 30,–
CCCSc1ccc2nc(NC(=O)OC)[nH]c2c1 [ALBENDAZOLE],–,–,> 30,IC50 (Cytochrome P450 1A2): > 30 µM; IC50 (Cytochrome P450 2C9): > 30 µM; IC50 (Cytochrome P450 2D6): > 30 µM; IC50 (Cytochrome P450 2C19): > 30 µM
CCN(CC)Cc1cc(Nc2ccnc3cc(Cl)ccc23)ccc1O [AMODIAQUINE],22.5,7.7,–,–
CC(C)COCC(CN(Cc1ccccc1)c1ccccc1)N1CCCC1 (stereo not drawn) [BEPRIDIL],–,–,> 30,IC50 (Cytochrome P450 1A2): > 30 µM; IC50 (Cytochrome P450 2D6): > 30 µM
CCCC1O[C@@H]2C[C@H]3[C@@H]4CCC5=CC(=O)C=C[C@]5(C)[C@H]4[C@@H](O)C[C@]3(C)[C@]2(C(=O)CO)O1 (stereo partly drawn) [BUDESONIDE],50.8,–,–,–
CCN(CC)CCOc1ccc(C(=C(Cl)c2ccccc2)c2ccccc2)cc1 [CLOMIPHENE],44.2,109,–,–
Clc1ccccc1C(c1ccccc1)(c1ccccc1)n1ccnc1 [CLOTRIMAZOLE],14.1,5.6,–,IC50 (Cytochrome P450 2C9): 0.136 µM; IC50 (Cytochrome P450 2D6): 0.883 µM; IC50 (Cytochrome P450 2C19): 7.41 µM
CN(C)CCC=C1c2ccccc2C=Cc2ccccc21 [CYCLOBENZAPRINE],–,–,–,"activity at 5 min, 30 µM (CYP2J2 [1]; recombinant enzyme): 48.9%; activity at 5 min, 30 µM (CYP2J2 [2]; recombinant enzyme): 65.9%"
C#C[C@]1(O)CC[C@H]2[C@@H]3CCC4=Cc5oncc5C[C@]4(C)[C@H]3CC[C@@]21C [DANAZOL],1.6,8,1.95,IC50 (Cytochrome P450 1A2): > 30 µM
O=c1[nH]c2ccccc2n1CCCN1CCC(n2c(=O)[nH]c3cc(Cl)ccc32)CC1 [DOMPERIDONE],43.5,50.5,–,–
CNCCC(Oc1ccc(C(F)(F)F)cc1)c1ccccc1 (stereo not drawn) [FLUOXETINE],–,–,–,"activity at 5 min, 30 µM (CYP2J2 [1]; recombinant enzyme): 44.3%; activity at 5 min, 30 µM (CYP2J2 [2]; recombinant enzyme): 87%"
COCCCC/C(=N\OCCN)c1ccc(C(F)(F)F)cc1 [FLUVOXAMINE],48.7,54.4,–,–
O=C(CCCN1CCC(O)(c2ccc(Cl)cc2)CC1)c1ccc(F)cc1 [HALOPERIDOL],15.6,14.7,–,–

Structure (SMILES),"activity at 5 min, 30 µM (CYP2J2 [1]; [6]) [%]","activity at 5 min, 30 µM (CYP2J2 [2]; [7]) [%]",IC50 (Cytochrome P450 2C8) [µM],also measured
COC(=O)C1=C(C)NC(C)=C(C(=O)OC(C)C)C1c1cccc2nonc12 (stereo not drawn) [ISRADIPINE],23.7,13.6,–,IC50 (Cytochrome P450 1A2): 28.3 µM
CC(=O)N1CCN(c2ccc(OCC3COC(Cn4ccnc4)(c4ccc(Cl)cc4Cl)O3)cc2)CC1 (stereo not drawn) [KETOCONAZOLE],5.8,5.4,–,–
Cc1c(OCC(F)(F)F)ccnc1C[S+]([O-])c1nc2ccccc2[nH]1 (stereo not drawn) [LANSOPRAZOLE],0.7,71.1,5.75,IC50 (Cytochrome P450 1A2): 6.46 µM; IC50 (Cytochrome P450 2C9): 19.2 µM; IC50 (Cytochrome P450 2D6): 2.9 µM; IC50 (Cytochrome P450 2C19): 13.4 µM
CCOC(=O)N1CCC(=C2c3ccc(Cl)cc3CCc3cccnc32)CC1 [LORATADINE],–,–,2.95,"activity at 5 min, 30 µM (CYP2J2 [1]; recombinant enzyme): 11.4%; activity at 5 min, 30 µM (CYP2J2 [2]; recombinant enzyme): 4%"
CC[C@H](C)C(=O)O[C@H]1C[C@@H](C)C=C2C=C[C@H](C)[C@H](CC[C@@H]3C[C@@H](O)CC(=O)O3)[C@H]21 [LOVASTATIN],37.7,13.6,–,–
CCC(=O)C(CC(C)N(C)C)(c1ccccc1)c1ccccc1 (stereo not drawn) [METHADONE],43,123,–,–
Clc1ccc(COC(Cn2ccnc2)c2ccc(Cl)cc2Cl)c(Cl)c1 (stereo not drawn) [MICONAZOLE],3.4,10.1,–,–
COC(=O)C1=C(C)NC(C)=C(C(=O)OCCN(C)Cc2ccccc2)C1c1cccc([N+](=O)[O-])c1 (stereo not drawn) [NICARDIPINE],–,–,–,"activity at 5 min, 30 µM (CYP2J2 [1]; recombinant enzyme): 8.9%; activity at 5 min, 30 µM (CYP2J2 [2]; recombinant enzyme): 5.8%"
CNCCC=C1c2ccccc2CCc2ccccc21 [NORTRIPTYLINE],–,–,–,"activity at 5 min, 30 µM (CYP2J2 [1]; recombinant enzyme): 45.3%; activity at 5 min, 30 µM (CYP2J2 [2]; recombinant enzyme): 70.1%"
COc1ccc2[nH]c([S+]([O-])Cc3ncc(C)c(OC)c3C)nc2c1 (stereo not drawn) [OMEPRAZOLE],46.1,70.5,–,–
Cc1ccccc1C(OCCN(C)C)c1ccccc1 (stereo not drawn) [ORPHENADRINE],1.2,102,> 30,IC50 (Cytochrome P450 1A2): > 30 µM; IC50 (Cytochrome P450 2C9): > 30 µM; IC50 (Cytochrome P450 2C19): 24.2 µM
Fc1ccc([C@@H]2CCNC[C@H]2COc2ccc3c(c2)OCO3)cc1 [PAROXETINE HYDROCHLORIDE],31.6,39,> 30,IC50 (Cytochrome P450 1A2): 5.33 µM; IC50 (Cytochrome P450 2C9): > 30 µM
O=c1[nH]c2ccccc2n1C1CCN(CCCC(c2ccc(F)cc2)c2ccc(F)cc2)CC1 [PIMOZIDE],27.3,6.6,> 30,IC50 (Cytochrome P450 1A2): > 30 µM
O=c1c(O)c(-c2ccc(O)c(O)c2)oc2cc(O)cc(O)c12 [QUERCETIN],29.8,44.7,–,IC50 (Cytochrome P450 2D6): 18.8 µM
CC/C(=C(\c1ccccc1)c1ccc(OCCN(C)C)cc1)c1ccccc1 [TAMOXIFEN],11.5,9.1,14.3,–
CSc1ccc2c(c1)N(CCC1CCCCN1C)c1ccccc1S2 (stereo not drawn) [THIORIDAZINE],51.7,12.9,–,–
